# Assay results: ChEMBL document CHEMBL4359864, “The synthesis and in vitro biological evaluation of novel fluorinated tetrahydrobenzo[j]phenanthridine-7,12-diones against Mycobacterium tuberculosis” (Eur J Med Chem, 2019)
# Tested on: Mycobacterium tuberculosis variant bovis BCG
# Experiment: Antimycobacterial activity against Mycobacterium bovis BCG ATCC 35737 by resazurin dye based fluorimetric assay
# Assay type: functional, organism-based
# Method in brief: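 Resazurin microtiter method as for the bacterial panel. Mycobacteria grown in 7H9 with 10% OADC and 0.5% glycerol; for BCG, 0.05% Tween 80 replaced the glycerol. Cultures were sonicated and needle-passed to single cells. Incubation at 37°C, or 32°C for M. marinum. Fluorescence read at ex 550/em 590 nm; mean of triplicates.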
row,SMILES,IC50 [µM]
1,O=C1C2=C(C(=O)c3c1cnc1ccc(C(F)(F)F)cc31)C1CCC2C1 (configuration not stated),12.5
2,O=C1C2=C(C(=O)c3c1cnc1ccccc31)C1CCC2C1 (configuration not stated),7.9
3,O=C1C2=C(C(=O)c3c1cnc1cc(C(F)(F)F)ccc31)C1CCC2C1 (configuration not stated),15
4,O=C1C2=C(C(=O)c3c1cnc1ccc(F)cc31)C1CCC2C1 (configuration not stated),10.3
5,O=C1C2=C(C(=O)c3c1cnc1c(F)cccc31)C1CCC2C1 (configuration not stated),5.03
6,O=C1C2=C(C(=O)c3c1cnc1cc(F)ccc31)C1CCC2C1 (configuration not stated),17.4
7,COc1c(N2C[C@@H]3CCCN[C@@H]3C2)c(F)cc2c(=O)c(C(=O)O)cn(C3CC3)c12 [MOXIFLOXACIN],0.03
